The values below come from ChEMBL document CHEMBL4342524, “Discovery of M-808 as a Highly Potent, Covalent, Small-Molecule Inhibitor of the Menin-MLL Interaction with Strong In Vivo Antitumor Activity” (J Med Chem, 2020).

Active and inactive are the calls of the source. No cut-off for these calls is given here. A value given as a limit tells only on which side of the number the result lay.

The target of data set [1] is T1, Menin (Homo sapiens) (UniProt O00255).
T1 sequence (whole entry): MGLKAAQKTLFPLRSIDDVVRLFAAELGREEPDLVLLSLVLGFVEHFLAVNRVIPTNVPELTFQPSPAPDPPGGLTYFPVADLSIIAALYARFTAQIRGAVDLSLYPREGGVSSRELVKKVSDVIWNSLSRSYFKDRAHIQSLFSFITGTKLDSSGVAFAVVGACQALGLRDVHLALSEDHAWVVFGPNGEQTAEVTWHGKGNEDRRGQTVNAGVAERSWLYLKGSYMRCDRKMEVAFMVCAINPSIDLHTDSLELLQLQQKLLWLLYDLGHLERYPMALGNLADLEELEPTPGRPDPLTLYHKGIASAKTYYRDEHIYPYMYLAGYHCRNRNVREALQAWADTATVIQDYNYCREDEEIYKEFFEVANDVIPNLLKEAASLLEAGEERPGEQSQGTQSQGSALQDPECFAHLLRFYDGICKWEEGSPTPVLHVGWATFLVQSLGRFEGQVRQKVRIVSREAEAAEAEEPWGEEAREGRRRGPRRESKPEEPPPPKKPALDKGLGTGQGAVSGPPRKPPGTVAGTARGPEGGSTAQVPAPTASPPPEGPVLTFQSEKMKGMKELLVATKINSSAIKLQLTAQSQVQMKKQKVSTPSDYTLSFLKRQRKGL
Put plainly: Covalent binding affinity to human menin assessed as protein-compound complex formation at protein to compound ratio of 1:1.2 measured after overnight incubation by LC-MS analysis relative to control. The procedure, abridged: (§1)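 Diluted to 1 mg/mL, then run on reverse-phase C4 LC with a 5–100% MeCN/0.2% formic acid gradient and Q-TOF MS. Intact masses obtained by maximum-entropy deconvolution.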

A further data set deals with HL-60. In words: Growth inhibition of human HL60 cells after 7 days by WST-8 assay. The class given is functional, cell-based. To be noted: HL-60, 168 h. In short, it runs like this:
(§2)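 Cells cultured in IMDM or RPMI 1640 with 10% FBS at 37 °C, 5% CO2. Growth read by WST-8 at 450 nm after at least 1 h with reagent. Signals normalized to untreated cells and IC50 fitted by nonlinear regression; mean and SD from three independent experiments.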
In general terms: Tetrazolium assays rely on reduction of a dye to a coloured formazan, in cell work by metabolically active cells.

Data set [2] deals with Mus musculus. Put plainly: In vivo inhibition of Menin-MLL protein-protein interaction in CB-17 SCID mouse xenografted with human MV4-11 cells assessed as reduction in MEIS1 expression in tumor at 25 mg/kg, iv measured after 6 to 24 hrs by RT-qPCR analysis. The class given is functional, organism-based. The procedure, abridged: (§3)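 MV4;11 flank xenografts in female C.B-17 SCID mice given a single 25 mg/kg IV dose or vehicle. Tumors harvested at 6, 24 and 48 h, 3 mice per time point, and frozen in liquid N2. RNA extracted; HOXA9 and MEIS1, with GAPDH, quantified by TaqMan qRT-PCR using the comparative Ct method.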
(A xenograft is tissue or cells of one species grown in another, often human tumour cells in immunodeficient mice.)

Data set [3] deals with T1, Menin (Homo sapiens). Put plainly: Covalent binding affinity to human menin assessed as protein-compound complex formation at protein to compound ratio of 1:1.2 after 1 hr by LC-MS analysis relative to control. The procedure, abridged: as §1
For data set [4], the system named is MV4-11. In words: Antitumor activity against human MV4-11 cells xenografted in CB-17 SCID mouse assessed as tumor growth inhibition at 25 mg/kg, iv administered every other day for 1 week (11 doses) and measured on day 35 post treatment relative to control. The class given is functional. To be noted: MV4-11, iv, read-out: TGI.
A further data set concerns MOLM-13. In words: Growth inhibition of human MOLM13 cells after 7 days by WST-8 assay. The class given is functional, cell-based. To be noted: MOLM-13, 168 h. In short, it runs like this: as §2
Data set [5] has as its system Mus musculus. Put plainly: Downregulation of Hoxa9 expression in tumors of CB-17 SCID mouse xenografted with human MV4-11 cells at 10 mg/kg, iv administered as single dose and measured after 24 hrs by RT-qPCR analysis. The class given is functional, organism-based. The procedure, abridged: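 MV4;11 subcutaneous xenografts in female C.B-17 SCID mice; single IV dose of 10 mg/kg or vehicle. Tumors collected 24 h post-dose, 3 mice per group, snap-frozen and powdered. Total RNA converted to cDNA; HOXA9, MEIS1 and GAPDH measured by TaqMan real-time PCR; relative expression by comparative Ct.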

In data set [6] the test system is MV4-11. Put plainly: Antitumor activity against human MV4-11 cells xenografted in CB-17 SCID mouse assessed as tumor volume at 25 mg/kg, iv administered every other day for 1 week (11 doses) and measured on day 35 post treatment (reference value: 92 mm3). The class given is functional.
The test system of data set [7] is Mus musculus. In words: Downregulation of MEIS1 expression in tumors of CB-17 SCID mouse xenografted with human MV4-11 cells at 10 mg/kg, iv administered as single dose and measured after 24 hrs by RT-qPCR analysis relative to control. The class given is functional. The procedure, abridged:
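Female C.B-17 SCID mice bearing subcutaneous MV4;11 flank xenografts were given a single IV dose (vehicle control). Tumors were harvested at 24 h, 3 mice per time point, snap-frozen in liquid N2 and ground. Total RNA was reverse-transcribed, and HOXA9, MEIS1 and GAPDH were measured by TaqMan real-time PCR. Relative expression was calculated by the comparative Ct method.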

Data set [8] relates to MV4-11. In words: Antitumor activity against human MV4-11 cells xenografted in CB-17 SCID mouse assessed as effect on tumor growth at 10 mg/kg, iv administered every other day for 1 week (11 doses). The class given is functional, organism-based. The procedure, abridged: (§4)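 Female C.B-17 SCID mice inoculated s.c. in the flank with 5 × 10^6 MV4;11 cells in 0.1 mL 1:1 PBS/Matrigel (final Matrigel 5 mg/mL). Dosed IV every other day, 3 times per week, 11 doses in total; vehicle-only control group. Tumor volume by calipers as (A × B²)/2, and body weight, measured 2–3 times weekly during treatment and at least weekly afterward. Toxicity signs monitored.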

The nature of data set [9]: Toxicity in CB-17 SCID mouse xenografted with human MV4-11 cells assessed as effect on body weight at 10 to 25 mg/kg, iv administered every other day for 1 week (11 doses). The class given is organism-based. To be noted: in vivo, 168 h. In short, it runs like this:
as §4

Data set [10] in a line: Toxicity in SCID mouse assessed as drug tolerability at 10 mg/kg, iv administered every other day for 1 week. The format is organism-based. The settings on record: in vivo, 168 h.
For a further data set, the target named is T2, Menin (Homo sapiens, UniProt O00255).
T2 sequence (O00255 whole entry): T1 sequence (whole entry)
Put plainly: Inhibition of fluorescent labeled tracer binding to Menin (unknown origin) after 1 hr by fluorescence polarization competitive binding assay. In short, it runs like this:
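Competitive FP assay: 4 nM menin and 2 nM fluorescein-labeled tracer (final concentrations) in PBS with 100 μg/mL bovine γ-globulin and 0.01% Triton X-100. Compounds added from DMSO at varying concentrations and incubated 1 h at room temperature. IC50 obtained by nonlinear sigmoidal fitting of the FP decrease against total compound concentration.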

The test system of data set [11] is MV4-11. In words: Growth inhibition of human MV4-11 cells after 7 days by WST-8 assay. The settings on record: MV4-11, 168 h. The format is functional, cell-based. In short, it runs like this:
as §2

The subject of data set [12] is Mus musculus. Put plainly: In vivo inhibition of Menin-MLL protein-protein interaction in CB-17 SCID mouse xenografted with human MV4-11 cells assessed as reduction in HOXA9 expression in tumor at 25 mg/kg, iv measured after 6 to 24 hrs by RT-qPCR analysis. The class given is functional, organism-based. The procedure, abridged:
as §3

A short description of data set [13]: Toxicity in SCID mouse assessed as drug tolerability at 25 mg/kg, iv administered every other day for 1 week. The format is organism-based. To be noted: in vivo, 168 h.
A short description of data set [14]: Toxicity in CB-17 SCID mouse xenografted with human MV4-11 cells assessed as effect on clinical signs at 10 to 25 mg/kg, iv administered every other day for 1 week (11 doses). The class given is organism-based. The settings on record: in vivo, 168 h. In short, it runs like this: as §4

For `COC(=O)N[C@H]1CCC[C@@H]1[C@](CN1CCC1)(c1cccc(F)c1)C1CCN(CC2CN(c3ccc(S(=O)(=O)C4CN(C(=O)/C=C/CN5CCCCC5)C4)cc3)C2)CC1`, the Activity at Menin (Homo sapiens) [1] was 100%; on Menin (Homo sapiens) [3], 75%; with MV4-11 [6] it was 59 mm3; in data set [9] it was “Non-Toxic”; in [10] it was “Non-Toxic”; in data set [13], “Non-Toxic”. The Activity entry in [14] is “Non-Toxic”. In addition, the IC50 (as a rule, the concentration at which inhibition is half-maximal) turned out to be 2800 nM in the data set with HL-60, 4 nM in the data set with MOLM-13, 2.6 nM at Menin and 1 nM in the data set on MV4-11 [11]. Besides, the inhibition entry in the data set on Mus musculus [2] and with Mus musculus [12] was “Active” each time. The inhibition in vivo at 25 mg/kg in the data set on MV4-11 [4] is 97%. In the data set on Mus musculus [5], the outcome was Active. In the data set with Mus musculus [7], the “fold change (FC)” value is given as more than 2. In addition, in the data set with MV4-11 [8], the outcome was inactive.
